Test results from ChEMBL document CHEMBL3853291, “Polycyclic Polyprenylated Derivatives from Hypericum uralum: Neuroprotective Effects and Antidepressant-like Activity of Uralodin A” (2016).

Legend:
PC-12 [1] = experiment: Neuroprotective activity against corticosterone-induced cell injury in rat PC12 cells assessed as cell viability at 0.1 uM after 48 hrs by MTT assay (reference value: 55.6 +/- 0.87%); assay type: functional; details: PC-12, 48 h, read-out: Activity
PC-12 [2] = experiment: Neuroprotective activity against corticosterone-induced cell injury in rat PC12 cells assessed as cell viability at 3 uM after 48 hrs by MTT assay (reference value: 55.6 +/- 0.87%); assay type: functional; details: PC-12, 48 h, read-out: Activity
PC-12 [3] = experiment: Neuroprotective activity against corticosterone-induced cell injury in rat PC12 cells assessed as cell viability at 1 uM after 48 hrs by MTT assay (reference value: 55.6 +/- 0.87%); assay type: functional; details: PC-12, 48 h, read-out: Activity
PC-12 [4] = experiment: Neuroprotective activity against corticosterone-induced cell injury in rat PC12 cells assessed as cell viability at 10 uM after 48 hrs by MTT assay (reference value: 55.6 +/- 0.87%); assay type: functional; details: PC-12, 48 h, read-out: Activity
PC-12 [5] = experiment: Neuroprotective activity against corticosterone-induced cell injury in rat PC12 cells assessed as cell viability at 0.3 uM after 48 hrs by MTT assay (reference value: 55.6 +/- 0.87%); assay type: functional; details: PC-12, 48 h, read-out: Activity
[6] = Antidepressant-like activity in LPS-induced ICR mouse assessed as decrease in immobility time at 13 mg/kg, ig qd for 5 days followed by LPS stimulation on 5th day injected 30 mins post last dose measured 24 hrs after stimulation monitored for last 4 mins by forced swim test relative to control; assay type: functional, organism-based; parameters: scale not given: the % may be the effect or the level left
Summary of the method: (§1)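 Male ICR mice (18−22 g), n = 12 per group. Dosed intragastrically once daily for 5 days as a suspension in 0.03% CMC-Na. On day 5, LPS 0.5 mg/kg i.p. was given 30 min after dosing. Tests were run 24 h after LPS. FST used a 20 × 14 cm cylinder with 10 cm water at 25 ± 1 °C, 6 min swim. TST suspended mice 50 cm high by the tail tape for 6 min. Immobility was scored over the last 4 min.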

[7] = Antidepressant-like activity in LPS-induced ICR mouse assessed as decrease in immobility time at 26 mg/kg, ig qd for 5 days followed by LPS stimulation on 5th day injected 30 mins post last dose measured 24 hrs after stimulation monitored for last 4 mins by tail suspension relative to control; assay type: functional, organism-based; parameters: scale not given: the % may be the effect or the level left; summary of the method: as §1
[8] = Antidepressant-like activity in LPS-induced ICR mouse assessed as decrease in immobility time at 13 mg/kg, ig qd for 5 days followed by LPS stimulation on 5th day injected 30 mins post last dose measured 24 hrs after stimulation monitored for last 4 mins by tail suspension test relative to control; assay type: functional, organism-based; parameters: scale not given: the % may be the effect or the level left; summary of the method: as §1
[9] = Antidepressant-like activity in LPS-induced ICR mouse assessed as decrease in immobility time at 26 mg/kg, ig qd for 5 days followed by LPS stimulation on 5th day injected 30 mins post last dose measured 24 hrs after stimulation monitored for last 4 mins by forced swim test relative to control; assay type: functional, organism-based; parameters: scale not given: the % may be the effect or the level left; summary of the method: as §1
[10] = Antidepressant-like activity in LPS-induced ICR mouse assessed as decrease in immobility time at 25 mg/kg, ig qd for 5 days followed by LPS stimulation on 5th day injected 30 mins post last dose measured 24 hrs after stimulation monitored for last 4 mins by forced swim test relative to control; assay type: functional, organism-based; parameters: scale not given: the % may be the effect or the level left
Summary of the method: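 Male ICR mice (18−22 g), 12 per group. Drug suspended in 0.03% CMC-Na and given intragastrically once daily for 5 days. LPS 0.5 mg/kg i.p. 30 min after the day-5 dose, with testing 24 h later. Mice swim 6 min at 25 ± 1 °C in a cylinder (20 cm high, 14 cm diameter, 10 cm water). Floating immobility scored over the last 4 min; mean ± SD.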

[11] = Antidepressant-like activity in LPS-induced ICR mouse assessed as decrease in immobility time at 25 mg/kg, ig qd for 5 days followed by LPS stimulation on 5th day injected 30 mins post last dose measured 24 hrs after stimulation monitored for last 4 mins by tail suspension test relative to control; assay type: functional, organism-based; parameters: scale not given: the % may be the effect or the level left
Summary of the method: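 Male ICR mice (18−22 g), n = 12 per group, given drug in 0.03% CMC-Na intragastrically once daily for 5 days. LPS 0.5 mg/kg i.p. 30 min after the last dose, with the test 24 h later. Mice visually and acoustically isolated, taped ~1 cm from the tail tip, hung 50 cm above the floor for 6 min. Passive motionless hanging timed over the last 4 min; mean ± SD.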

Row | SMILES | viability at 0.1 µM (PC-12 [1]) | viability at 3 µM (PC-12 [2]) | viability at 1 µM (PC-12 [3]) | viability at 10 µM (PC-12 [4]) | viability at 0.3 µM (PC-12 [5]) | Activity [6] | Activity [7] | Activity [8] | Activity [9] | Activity [10] | Activity [11]
1 | CC(C)=CCC[C@]1(C)[C@@H](CC=C(C)C)C[C@]2(CC=C(C)C)C(=O)C3=C(OC(C)(C)[C@@H](O)C3)[C@@]1(C(=O)c1ccccc1)C2=O | 70% | 69% | 77.6% | 65.9% | 80.8% |  |  |  |  |  | 
2 | CC(C)=CCC[C@]1(C)[C@@H](CC=C(C)C)C[C@]2(CC=C(C)C)C(=O)C(C(=O)c3ccccc3)=C3O[C@H](C(C)(C)O)C[C@@]31C2=O | 76.7% | 81.1% | 76.6% | 74.1% | 81.8% |  |  |  |  |  | 
3 | CC(C)=CCC[C@]1(C)[C@@H](CC=C(C)C)C[C@]2(CC=C(C)C)C(=O)C3=C(OC(C)(C)[C@H](O)C3)[C@@]1(C(=O)C(C)C)C2=O | 80.3% | 91.5% | 81.8% | 75.1% | 61.4% |  |  |  |  |  | 
4 | CC(C)=CCC[C@]1(C)[C@@H](CC=C(C)C)C[C@]2(C[C@H](O)C(C)(C)O)C(=O)C(C(=O)C(C)C)=C3O[C@H](C(C)(C)O)C[C@@]31C2=O | 72.3% | 76.5% | 81.1% | 71.5% | 80% |  |  |  |  |  | 
5 | CC(C)=CCC[C@]1(C)[C@@H](CC=C(C)C)C[C@]23C[C@@H](C(C)(C)O)OC2=C(CC=C(C)C)C(=O)[C@@]1(C(=O)c1ccccc1)C3=O | 85.7% | 90.2% | 85.9% | 85.3% | 87.1% | 21.4% | 12.6% | 6.6% | 28.1% |  | 
6 | CC(C)=CCC[C@]1(C)[C@@H](CC=C(C)C)C[C@@]2(CC=C(C)C)C(=O)[C@]1(C(=O)c1ccccc1)C(=O)C1=C2O[C@@H](C(C)(C)O)C1 | 55.6% | 72.9% | 74.7% | 75.9% | 56.6% |  |  |  |  |  | 
7 | CC(C)=CCC[C@]1(C)[C@@H](CC=C(C)C)C[C@@]2(CC=C(C)C)C(=O)[C@]1(C(=O)c1ccccc1)C(=O)C1=C2O[C@H](C(C)(C)O)C1 | 69.9% | 74.4% | 72.2% | 57% | 77.7% |  |  |  |  |  | 
8 | CNCCC(Oc1ccc(C(F)(F)F)cc1)c1ccccc1 (stereo unspecified) [FLUOXETINE] | 77.7% | 59.1% | 70.1% | 69.6% | 66.2% |  |  |  |  | 33.7% | 23.1%
9 | CC(C)=CCC[C@]1(C)[C@H](CC=C(C)C)C[C@]2(CC=C(C)C)C(=O)C(C(=O)C(C)C)=C3O[C@@H](C(C)(C)O)C[C@@]31C2=O | 80.9% | 63.8% | 77% | 61% | 68.1% |  |  |  |  |  | 
10 | CC(C)=CCC1=C2O[C@H](C(C)(C)O)CC[C@]3(C)[C@@H](CC=C(C)C)C[C@](CC=C(C)C)(C1=O)C(=O)[C@]23C(=O)c1ccccc1 | 83.4% | 81.6% | 83.5% | 84.2% | 82.7% |  |  |  |  |  | 
11 | CC(C)=CCC1=C2O[C@H](C(C)(C)O)CC[C@]3(C)[C@@H](C[C@H](O)C(C)(C)O)C[C@](CC=C(C)C)(C1=O)C(=O)[C@]23C(=O)C(C)C | 91.7% | 90.7% | 93.5% | 72.9% | 84.4% |  |  |  |  |  | 
12 | CC(C)=CCC[C@]1(C)[C@@H](CC=C(C)C)C[C@]2(CC=C(C)C)C(=O)C(C(=O)c3ccccc3)=C3O[C@@H](C(C)(C)O)C[C@@]31C2=O | 78.6% | 77.7% | 78.5% | 68.1% | 72.9% |  |  |  |  |  | 
13 | CC(C)=CCC1=C2O[C@H](C(C)(C)O)CC[C@]3(C)[C@@H](CC=C(C)C)C[C@](C[C@H](O)C(C)(C)O)(C1=O)C(=O)[C@]23C(=O)c1ccccc1 | 55.9% | 59.7% | 65% | 53.2% | 57.5% |  |  |  |  |  | 
14 | CC(C)=CCC[C@]1(C)[C@@H](CC=C(C)C)C[C@]2(CC=C(C)C)C(=O)C3=C(OC(C)(C)[C@H](O)C3)[C@@]1(C(=O)c1ccccc1)C2=O | 78.6% | 82.2% | 86.3% | 68.9% | 86.8% |  |  |  |  |  | 
15 | CC(C)=CCC[C@]1(C)[C@@H](CC=C(C)C)C[C@]2(C[C@H](O)C(C)(C)O)C(=O)C3=C(OC(C)(C)[C@@H](O)C3)[C@@]1(C(=O)c1ccccc1)C2=O | 77.9% | 72.5% | 78.5% | 80.9% | 77.7% |  |  |  |  |  | 
16 | CC(C)=CCC[C@]1(C)[C@@H](CC=C(C)C)C[C@]23C[C@@H](C(C)(C)O)OC2=C(CC=C(C)C)C(=O)[C@@]1(C(=O)C(C)C)C3=O | 77.2% | 77.7% | 79.7% | 85.2% | 79.9% |  |  |  |  |  | 
17 | CC(C)=CCC[C@]1(C)[C@@H](CC=C(C)C)C[C@]23C[C@H](C(C)(C)O)OC2=C(CC=C(C)C)C(=O)[C@@]1(C(=O)c1ccccc1)C3=O | 82.9% | 78% | 68.1% | 86.6% | 72.8% |  |  |  |  |  | 
